Activity calls are given as the source filed them. The calls are words filed in the database; no cut-off is given here.
Experiments:
[1] = Cytotoxicity against human HT-29 cells measured after 12 hrs by CellTiter-Glo Luminescent assay; type: cell-based
[2] = biological target: Epidermal growth factor receptor (Homo sapiens) (UniProt P00533); assay: Inhibition of wild-type human partial length EGFR (R669 to V1011 residues) expressed in bacterial expression system assessed as enzyme remaining activity at 1000 nM by Kinomescan method relative to control
Method in brief: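 KINOMEscan binding competition. […] Incubation was 1 h at room temperature with shaking, then bead wash and elution with 0.5 μM nonbiotinylated ligand for 30 min. Eluted kinase was quantified by qPCR. Compound was diluted from 40× DMSO stocks to 1000 nM final.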

[3] = biological target: Mitogen-activated protein kinase 3 (Homo sapiens) (UniProt P27361); assay: Inhibition of wild-type human full length ERK1 (M1 to P379 residues) expressed in bacterial expression system assessed as enzyme remaining activity at 1000 nM by Kinomescan method relative to control
Chain of Mitogen-activated protein kinase 3 (Homo sapiens) (P27361 whole entry, the tested form may be a part): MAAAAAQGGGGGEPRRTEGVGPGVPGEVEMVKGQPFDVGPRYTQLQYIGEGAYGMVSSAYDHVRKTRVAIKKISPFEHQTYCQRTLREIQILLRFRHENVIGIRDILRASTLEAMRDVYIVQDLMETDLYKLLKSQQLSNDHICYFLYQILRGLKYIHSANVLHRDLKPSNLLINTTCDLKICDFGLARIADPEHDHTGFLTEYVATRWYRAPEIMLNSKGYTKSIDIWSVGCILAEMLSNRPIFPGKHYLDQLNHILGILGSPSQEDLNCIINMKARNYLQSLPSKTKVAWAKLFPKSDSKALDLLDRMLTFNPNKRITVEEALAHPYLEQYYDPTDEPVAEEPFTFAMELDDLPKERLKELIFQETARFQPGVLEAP

[4] = biological target: Vascular endothelial growth factor receptor 2 (Homo sapiens) (UniProt P35968); assay: Inhibition of wild-type human partial length VEGFR2 (R787 to P1253 residues) expressed in mammalian expression system assessed as enzyme remaining activity at 1000 nM by Kinomescan method relative to control
[5] = biological target: Cyclin-dependent kinase 7 (Homo sapiens) (UniProt P50613); assay: Inhibition of wild-type human full length CDK7 (M1 to L344 residues) expressed in mammalian expression system assessed as enzyme remaining activity at 1000 nM by Kinomescan method relative to control
Chain of Cyclin-dependent kinase 7 (Homo sapiens) (P50613 whole entry, the tested form may be a part): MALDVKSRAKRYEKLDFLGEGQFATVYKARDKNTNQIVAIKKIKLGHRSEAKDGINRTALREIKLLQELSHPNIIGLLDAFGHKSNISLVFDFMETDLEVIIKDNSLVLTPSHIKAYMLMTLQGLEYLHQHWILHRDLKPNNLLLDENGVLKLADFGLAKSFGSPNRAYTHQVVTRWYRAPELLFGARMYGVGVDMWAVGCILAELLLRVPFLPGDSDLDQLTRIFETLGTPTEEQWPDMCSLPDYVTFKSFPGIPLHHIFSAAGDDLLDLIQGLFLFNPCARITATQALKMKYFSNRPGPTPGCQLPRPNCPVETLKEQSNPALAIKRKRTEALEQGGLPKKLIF

[6] = biological target: Mitogen-activated protein kinase kinase kinase 4 (Homo sapiens) (UniProt Q9Y6R4); assay: Inhibition of wild-type human partial length MAP3K4 (G1319 to E1608 residues) expressed in bacterial expression system assessed as enzyme remaining activity at 1000 nM by Kinomescan method relative to control
Chain of Mitogen-activated protein kinase kinase kinase 4 (Homo sapiens) (Q9Y6R4 whole entry, the tested form may be a part): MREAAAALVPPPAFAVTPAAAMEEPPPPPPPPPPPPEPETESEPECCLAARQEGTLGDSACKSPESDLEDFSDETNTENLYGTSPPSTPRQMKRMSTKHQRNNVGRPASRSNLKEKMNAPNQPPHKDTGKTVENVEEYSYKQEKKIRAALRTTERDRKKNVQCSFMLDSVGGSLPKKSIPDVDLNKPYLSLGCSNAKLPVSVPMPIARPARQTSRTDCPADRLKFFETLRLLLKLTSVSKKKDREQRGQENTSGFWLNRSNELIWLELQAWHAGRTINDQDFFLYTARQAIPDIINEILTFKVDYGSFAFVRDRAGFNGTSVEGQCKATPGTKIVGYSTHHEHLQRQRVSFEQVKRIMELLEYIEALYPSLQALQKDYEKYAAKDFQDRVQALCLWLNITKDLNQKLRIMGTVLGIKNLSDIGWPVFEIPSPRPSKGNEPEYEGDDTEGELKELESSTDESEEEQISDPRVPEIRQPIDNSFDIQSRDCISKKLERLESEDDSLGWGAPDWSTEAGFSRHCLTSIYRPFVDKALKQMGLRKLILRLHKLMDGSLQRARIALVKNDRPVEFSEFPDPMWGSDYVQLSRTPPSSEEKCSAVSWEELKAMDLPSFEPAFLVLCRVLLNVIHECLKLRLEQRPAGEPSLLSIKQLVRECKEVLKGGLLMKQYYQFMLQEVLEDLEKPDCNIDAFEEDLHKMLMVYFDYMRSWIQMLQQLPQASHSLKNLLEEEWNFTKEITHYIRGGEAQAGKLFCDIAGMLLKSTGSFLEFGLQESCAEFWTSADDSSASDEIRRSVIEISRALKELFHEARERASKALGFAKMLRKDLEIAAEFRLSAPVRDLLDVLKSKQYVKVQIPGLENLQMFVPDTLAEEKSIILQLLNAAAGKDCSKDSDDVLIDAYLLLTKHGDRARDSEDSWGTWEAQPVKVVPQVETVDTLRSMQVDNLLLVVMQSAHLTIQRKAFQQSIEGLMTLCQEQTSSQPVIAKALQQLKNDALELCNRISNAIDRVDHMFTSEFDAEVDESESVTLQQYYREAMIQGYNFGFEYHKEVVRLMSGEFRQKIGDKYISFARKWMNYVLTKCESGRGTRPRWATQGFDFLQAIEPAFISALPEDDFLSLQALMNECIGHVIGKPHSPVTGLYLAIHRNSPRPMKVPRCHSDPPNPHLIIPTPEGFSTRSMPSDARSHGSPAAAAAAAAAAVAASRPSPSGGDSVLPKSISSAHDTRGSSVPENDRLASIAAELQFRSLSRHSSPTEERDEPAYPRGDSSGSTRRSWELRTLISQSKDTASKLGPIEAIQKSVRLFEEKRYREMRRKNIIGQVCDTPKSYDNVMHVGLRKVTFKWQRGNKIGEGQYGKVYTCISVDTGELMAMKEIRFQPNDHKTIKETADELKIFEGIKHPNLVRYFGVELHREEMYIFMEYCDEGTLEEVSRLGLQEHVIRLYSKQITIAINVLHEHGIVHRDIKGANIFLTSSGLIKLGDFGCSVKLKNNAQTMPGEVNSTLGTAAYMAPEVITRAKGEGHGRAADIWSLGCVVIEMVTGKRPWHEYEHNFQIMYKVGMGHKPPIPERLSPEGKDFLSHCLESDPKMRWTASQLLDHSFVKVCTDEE

[7] = biological target: MAP kinase-activated protein kinase 2 (Homo sapiens) (UniProt P49137); assay: Inhibition of wild-type human partial length MAPKAPK2 (V48 to D345 residues) expressed in bacterial expression system assessed as enzyme remaining activity at 1000 nM by Kinomescan method relative to control
[8] = biological target: Inhibitor of nuclear factor kappa-B kinase subunit alpha (Homo sapiens) (UniProt O15111); assay: Inhibition of wild-type human full length IKK-alpha (M1 to E745 residues) expressed in mammalian expression system assessed as enzyme remaining activity at 1000 nM by Kinomescan method relative to control
Chain of Inhibitor of nuclear factor kappa-B kinase subunit alpha (Homo sapiens) (O15111 whole entry, the tested form may be a part): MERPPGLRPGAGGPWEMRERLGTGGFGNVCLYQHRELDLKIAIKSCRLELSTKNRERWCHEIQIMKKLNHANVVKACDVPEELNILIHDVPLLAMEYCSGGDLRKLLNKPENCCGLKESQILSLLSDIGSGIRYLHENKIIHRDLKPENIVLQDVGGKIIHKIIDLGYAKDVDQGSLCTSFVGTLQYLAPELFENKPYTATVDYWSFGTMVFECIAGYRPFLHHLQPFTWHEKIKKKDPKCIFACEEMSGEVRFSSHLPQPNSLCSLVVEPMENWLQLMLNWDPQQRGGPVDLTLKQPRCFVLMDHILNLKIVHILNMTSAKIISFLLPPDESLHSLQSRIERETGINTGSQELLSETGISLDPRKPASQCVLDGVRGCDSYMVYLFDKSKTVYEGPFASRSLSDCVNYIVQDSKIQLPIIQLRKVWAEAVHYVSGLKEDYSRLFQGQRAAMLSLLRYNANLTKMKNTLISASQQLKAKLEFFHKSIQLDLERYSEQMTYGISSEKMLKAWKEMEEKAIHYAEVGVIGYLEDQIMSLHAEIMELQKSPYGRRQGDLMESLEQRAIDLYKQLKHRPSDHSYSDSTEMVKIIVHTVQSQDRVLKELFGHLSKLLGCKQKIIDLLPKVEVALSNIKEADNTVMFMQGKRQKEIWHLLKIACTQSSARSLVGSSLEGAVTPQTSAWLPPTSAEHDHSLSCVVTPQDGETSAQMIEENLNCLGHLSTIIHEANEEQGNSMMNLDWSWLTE

[9] = biological target: Platelet-derived growth factor receptor beta (Homo sapiens) (UniProt P09619); assay: Inhibition of wild-type human partial length PDGFRB (V582 to Y1009 residues) expressed in bacterial expression system assessed as enzyme remaining activity at 1000 nM by Kinomescan method relative to control
Chain of Platelet-derived growth factor receptor beta (Homo sapiens) (P09619 whole entry, the tested form may be a part): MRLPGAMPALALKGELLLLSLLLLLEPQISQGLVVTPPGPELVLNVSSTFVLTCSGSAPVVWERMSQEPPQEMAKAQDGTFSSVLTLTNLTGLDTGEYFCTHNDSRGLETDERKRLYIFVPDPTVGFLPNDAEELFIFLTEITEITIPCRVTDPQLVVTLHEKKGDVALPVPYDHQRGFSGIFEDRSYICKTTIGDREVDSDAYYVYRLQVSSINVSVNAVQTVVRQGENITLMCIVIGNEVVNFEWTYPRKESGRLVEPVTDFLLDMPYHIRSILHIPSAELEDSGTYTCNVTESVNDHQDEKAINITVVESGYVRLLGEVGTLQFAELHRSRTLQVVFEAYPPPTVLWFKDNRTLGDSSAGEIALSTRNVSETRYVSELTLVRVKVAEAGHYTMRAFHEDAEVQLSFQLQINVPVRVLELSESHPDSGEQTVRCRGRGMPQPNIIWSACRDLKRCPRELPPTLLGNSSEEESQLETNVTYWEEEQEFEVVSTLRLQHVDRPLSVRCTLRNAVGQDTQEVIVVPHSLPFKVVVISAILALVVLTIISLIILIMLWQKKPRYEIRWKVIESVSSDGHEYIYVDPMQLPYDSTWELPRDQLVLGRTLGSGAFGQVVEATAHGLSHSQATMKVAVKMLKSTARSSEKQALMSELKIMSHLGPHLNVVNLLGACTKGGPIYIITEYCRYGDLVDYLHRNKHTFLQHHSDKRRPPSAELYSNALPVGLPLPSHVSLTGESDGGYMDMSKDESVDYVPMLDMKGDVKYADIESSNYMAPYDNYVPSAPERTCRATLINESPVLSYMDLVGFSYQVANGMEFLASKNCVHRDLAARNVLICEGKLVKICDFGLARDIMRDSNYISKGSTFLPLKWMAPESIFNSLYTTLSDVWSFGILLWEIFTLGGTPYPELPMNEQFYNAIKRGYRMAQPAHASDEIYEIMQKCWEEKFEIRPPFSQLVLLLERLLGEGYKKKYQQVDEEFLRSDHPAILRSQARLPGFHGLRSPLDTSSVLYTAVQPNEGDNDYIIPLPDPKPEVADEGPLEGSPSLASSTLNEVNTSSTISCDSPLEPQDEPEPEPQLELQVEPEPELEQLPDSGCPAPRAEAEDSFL

HT-29 = assay: Cytoprotection against TNFalpha/cycloheximide/Z-VAD-fmk-induced necroptosis in human HT-29 cells at 3 uM treated prior to TNFalpha/cycloheximide/Z-VAD-fmk stimulation and measured after 12 hrs by cell-Titer Glo luminescent cell viability assay; type: functional, cell-based
Method in brief: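 HT-29 cells pretreated with compound at 3 μM or DMSO, then given TNF-α 20 ng/mL, cycloheximide 5 μg/mL and z-VAD-fmk 20 μM for 12 h. Viability read by CellTiter-Glo luminescence.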

[10] = biological target: Receptor-interacting serine/threonine-protein kinase 3 (Homo sapiens, UniProt Q9Y572); assay: Inhibition of RIPK3 phosphorylation in human HT-29 cells assessed as reduction in TNFalpha/smac mimetic/Z-VAD-fmk-induced necrosome formation at 1 uM treated prior to TNFalpha/smac mimetic/Z-VAD-fmk stimulation and measured after 4 hrs by immunoprecipitation based assay; type: cell-based
Chain of Receptor-interacting serine/threonine-protein kinase 3 (Q9Y572 whole entry, looked up): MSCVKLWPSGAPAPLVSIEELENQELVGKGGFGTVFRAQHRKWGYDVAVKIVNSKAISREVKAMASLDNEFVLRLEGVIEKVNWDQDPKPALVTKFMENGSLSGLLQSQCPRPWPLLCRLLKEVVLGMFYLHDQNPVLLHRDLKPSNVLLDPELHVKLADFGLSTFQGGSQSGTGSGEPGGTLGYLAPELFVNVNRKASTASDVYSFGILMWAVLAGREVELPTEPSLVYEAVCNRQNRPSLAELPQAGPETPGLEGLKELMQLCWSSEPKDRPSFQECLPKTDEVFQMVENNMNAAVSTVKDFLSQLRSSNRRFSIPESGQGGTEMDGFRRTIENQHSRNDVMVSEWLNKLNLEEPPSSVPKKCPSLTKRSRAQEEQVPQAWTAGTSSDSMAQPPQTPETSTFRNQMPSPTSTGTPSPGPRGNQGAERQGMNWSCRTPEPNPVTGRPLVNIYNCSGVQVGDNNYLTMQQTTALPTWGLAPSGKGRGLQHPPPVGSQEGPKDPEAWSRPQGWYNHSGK
Method in brief: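 HT-29 cells treated with 1 μM compound or DMSO for 4 h, then lysed in M2 buffer. Lysates immunoprecipitated overnight at 4 °C with anti-RIPK1 (1 μg) on protein A/G agarose. Bound proteins boiled off and resolved on 4–20% SDS gels, then immunoblotted.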

Mus musculus [11] = assay: (§1) Protection against TNFalpha/Z-VAD-fmk-induced C57BL/6J mouse model of systemic inflammatory response syndrome assessed as increase in body temperature at 5 to 50 mg/kg, po administered via gavage 2 hrs prior to Z-VAD-fmk addition for 15 mins followed by TNFalpha stimulation for 1 hr and subsequent Z-VAD-fmk addition meaured up to 50 hrs post TNFalpha stimulation by electric thermometer; type: functional, organism-based
Method in brief: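 Female C57BL/6 mice, fasted overnight, n=10 per group. Compound given by oral gavage at 5, 25 or 50 mg/kg 2 h before TNF. z-VAD-fmk 180 µg i.p., then 15 min later mTNF-α 400 µg/kg i.v. in endotoxin-free PBS, then a further 70 µg z-VAD-fmk i.p. 1 h later. Body temperature and survival followed, compared with vehicle by one-way ANOVA.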

[12] = Half-life in Sprague-Dawley rat at 1 mg/kg, iv by LC-tandem mass spectrometry analysis; type: ADME, organism-based; conditions: in vivo
Method in brief: (§2)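 Male Sprague-Dawley rats dosed once i.v. at 1 mg/kg or intragastrically at 5 mg/kg. Compound dissolved in 5% DMSO, 10% Tween 80, 75% physiological saline at 0.2 and 1 mg/mL. Blood taken at several time points, plasma spun at 4 °C, stored at -80 °C, assayed by LC/MS/MS. Parameters from individual animals by noncompartmental analysis.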

[13] = Apparent volume of distribution at steady state in Sprague-Dawley rat at 1 mg/kg, iv by LC-tandem mass spectrometry analysis; type: ADME, organism-based; conditions: in vivo, read-out: Vdss(app); method in brief: as §2
[14] = Half-life in Sprague-Dawley rat at 5 mg/kg, po by LC-tandem mass spectrometry analysis; type: ADME, organism-based; conditions: in vivo; method in brief: as §2
[15] = Tmax in Sprague-Dawley rat at 5 mg/kg, po by LC-tandem mass spectrometry analysis; type: ADME, organism-based; conditions: in vivo
Method in brief: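 Male Sprague-Dawley rats received compound iv (1 mg/kg) or intragastrically (5 mg/kg). The vehicle was 5% DMSO, 10% Tween 80 and 75% saline, at 0.2 or 1 mg/mL. Blood was sampled at several time points and centrifuged at 4 °C. Plasma was stored at -80 °C and analysed by LC/MS/MS. Parameters were derived by noncompartmental analysis of individual animal data.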

[16] = Oral bioavailability in Sprague-Dawley rat at 5 mg/kg by LC-tandem mass spectrometry analysis; type: ADME, organism-based; conditions: in vivo; method in brief: as §2
Mus musculus [17] = assay: as §1, with “syndrome” for “syndrome assessed as increase in body temperature”, “5” for “5 to 50”, “relative to control” for “by electric thermometer”; type: functional
Method in brief: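 Overnight-fasted C57BL/6 female mice, n=10 per group. Test compound was given by oral gavage 2 h before mTNF-α. z-VAD-fmk (180 µg) was injected ip, then 15 min later mTNF-α in endotoxin-free PBS was injected iv (400 µg/kg). A second z-VAD-fmk dose (70 µg) was given ip 1 h after TNF. Body temperature and survival were followed against vehicle. One-way ANOVA was used.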

[18] = Toxicity in Sprague-Dawley rat at 1 mg/kg, iv or 5 mg/kg, po; type: organism-based; conditions: in vivo

O=C(Nc1cccc(Br)c1)Nc1cc(Oc2ccc3nc(NC(=O)C4CC4)sc3c2)ccc1F
CC50 at 12 h [1]: > 50 µM | Activity [2]: 33% | Activity [3]: 100% | Activity [4]: 2.8% | Activity [5]: 81% | Activity [6]: 100% | Activity [7]: 100% | Activity [8]: 100% | Activity [9]: 0% | Activity (HT-29): Active | inhibition [10]: Active | Activity (Mus musculus [11]): Active | half-life [12]: 15.4 h | Vd [13]: 3.49 L/kg | half-life [14]: 15.2 h | Tmax [15]: 8.67 h | bioavailability [16]: 25.2% | Activity (Mus musculus [17]): 90% | Activity [18]: Non-Toxic

— ChEMBL document CHEMBL4406794, “N-(7-Cyano-6-(4-fluoro-3-(2-(3-(trifluoromethyl)phenyl)acetamido)phenoxy)benzo[d]thiazol-2-yl)cyclopropanecarboxamide (TAK-632) Analogues as Novel Necroptosis Inhibitors by Targeting Receptor-Interacting Protein Kinase 3 (RIPK3): Synthesis, Structure-Activity Relationships, and in Vivo Efficacy” (J Med Chem, 2019)
